pIC50: −log10 of the molar value.
Columns and labels:
[1] = Cytotoxicity against human Hep2 cells assessed as maximum non-cytotoxic concentration after 3 days by XTT assay; format: cell-based, HEp-2
How it was run: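 Hep-2 cells grown in high-glucose DMEM, seeded at 2 × 10³ per well with twofold dilutions from the maximum soluble concentration, quadruplicate wells, 3 days at 37 °C in 5% CO2. XTT (final 0.15 mg/mL) for 4 h, read at 492/690 nm, plus microscopic scoring. MNTC is the highest dose causing no toxic effect or growth reduction.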

[2] = Cytotoxicity against human HeLa cells assessed as maximum non-cytotoxic concentration after 3 days by XTT assay; format: cell-based
How it was run: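 HeLa cells seeded at 2 × 10³ per well with twofold compound dilutions from the maximum soluble concentration, quadruplicate wells, 37 °C in 5% CO2 for 3 days until controls were confluent. XTT added (final 0.15 mg/mL) for 4 h, absorbance read at 492 nm with 690 nm reference. Morphology also scored microscopically. […] MNTC is the highest dose with no toxicity or growth reduction.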

[3] = Therapeutic index, ratio of TC50 for human HeLa cells to IC50 for HRV 1B; format: cell-based; settings: read-out: TI
How it was run: (§1)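 Therapeutic index calculated as TC50 for HeLa cells (XTT, 3 days) divided by IC50 for plaque reduction of HRV 14 or HRV 1B in HeLa cells.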

[4] = Cytotoxicity against human HeLa cells after 3 days by XTT assay; format: cell-based; settings: read-out: TC50
How it was run: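 HeLa cells seeded at 2 × 10³ per well with twofold compound dilutions from the maximum soluble concentration, quadruplicate wells, 37 °C in 5% CO2 for 3 days until controls were confluent. Morphology also scored microscopically. MNTC is the highest dose with no toxicity or growth reduction.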

[5] = tested on: rhinovirus B14; assay: Antiviral activity against Human rhinovirus 14 infected in human HeLa cells after 3 days by plaque reduction assay; format: functional, organism-based; settings: for pIC50: Rhinovirus B, 72 h
How it was run: (§2)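 HeLa monolayers infected with ATCC HRV 14 or 1B at about 100 plaques per well, 1 h adsorption at 33 °C. Inoculum removed, then plaque overlay with fourfold drug dilutions from the MNTC. Three days at 33 °C, neutral red (0.2 mg/mL, PBS pH 7.4) staining and plaque count, triplicate wells. IC50 from log dose vs % reduction relative to mock-treated control. Otherwise % inhibition at MNTC is reported.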

[6] = tested on: rhinovirus A1B; assay: Antiviral activity against Human rhinovirus 1B infected in human HeLa cells after 3 days by plaque reduction assay; format: functional, organism-based; settings: for pIC50: Rhinovirus A, 72 h; how it was run: as §2
[7] = tested on: Enterovirus A71; assay: Antiviral activity against Human enterovirus 71 infected in human Hep2 cells after 2 days by plaque reduction assay; format: functional, organism-based; settings: for pIC50: Enterovirus A, HEp-2, 48 h; for Activity: HEp-2
How it was run: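 Inoculum removed, then plaque overlay with fourfold drug dilutions starting from the MNTC. Two days at 37 °C, neutral red (0.2 mg/mL in PBS pH 7.4) staining, plaques counted, triplicate wells. IC50 taken from log dose vs % plaque reduction.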

[8] = tested on: rhinovirus B14; assay: Antiviral activity against Human rhinovirus 14 infected in human HeLa cells at maximum non-cytotoxic concentration after 3 days by plaque reduction assay; format: functional; how it was run: as §2
[9] = tested on: Enterovirus A71; assay: Antiviral activity against Human enterovirus 71 infected in human Hep2 cells at maximum non-cytotoxic concentration […] by plaque reduction assay; format: functional, HEp-2
[10] = Therapeutic index, ratio of TC50 for human HeLa cells to IC50 for HRV 14; format: cell-based; settings: read-out: TI; how it was run: as §1

| Compound | MNTC at 72 h [1] | MNTC at 72 h [2] | selectivity ratio [3] | CC50 at 72 h [4] | Activity [5] | pIC50 [5] | Activity [6] | pIC50 [6] | pIC50 [7] | Activity [7] | inhibition (INH) [8] | inhibition (INH) [9] | selectivity ratio [10] |
| --- | --- | --- | --- | --- | --- | --- | --- | --- | --- | --- | --- | --- | --- |
| Clc1ccc(C2CCc3cc(Cl)ccc3O2)cc1 (configuration not stated) | 10 µM | – | – | – | – | – | – | – | – | – | – | – | – |
| O=c1c(/C=C/C=C/c2ccc(Cl)cc2)coc2ccc(Cl)cc12 | 3.12 µM | 3.12 µM | 8.8 | 6.25 µM | Dose-dependent effect | < 5.51 | Dose-dependent effect | 6.15 | < 5.51 | Dose-dependent effect | 36.2% | 46.6% | – |
| Clc1ccc(/C=C/C2=Cc3ccccc3OC2)cc1 | 50 µM | 50 µM | 250 | 100 µM | Dose-dependent effect | 4.74 | Dose-dependent effect | 6.40 | < 4.30 | Dose-dependent effect | – | 49.7% | 5.44 |
| Clc1ccc(/C=C/C=C/C2=Cc3cc(Cl)ccc3OC2)cc1 | 6.25 µM | 6.25 µM | 23.1 | 12.5 µM | Dose-dependent effect | < 5.20 | Dose-dependent effect | 6.27 | < 5.20 | Dose-dependent effect | 12.8% | 39.1% | – |
| O=c1c(/C=C/c2ccccc2)coc2ccccc12 | 50 µM | > 200 µM | > 64.2 | > 200 µM | Dose-dependent effect | 5.36 | Dose-dependent effect | 5.51 | < 4.30 | Dose-dependent effect | – | 34.6% | > 45.9 |
| O=c1c(/C=C/c2ccc(Cl)cc2)coc2ccc(Cl)cc12 | 25 µM | 25 µM | 22.2 | 50 µM | Dose-dependent effect | < 4.60 | Dose-dependent effect | 5.66 | < 4.60 | Dose-dependent effect | 24.1% | 35.7% | – |
| O=c1c(/C=C/C=C/c2ccccc2)coc2ccc(Cl)cc12 | 50 µM | 50 µM | 62.5 | 100 µM | Dose-dependent effect | < 4.30 | Dose-dependent effect | 5.80 | < 4.30 | Dose-dependent effect | 48.3% | 46.7% | – |
| O=c1c(/C=C/C=C/c2ccc(Cl)cc2)coc2ccccc12 | 25 µM | 25 µM | 12.2 | 50 µM | Dose-dependent effect | 5.39 | Dose-dependent effect | 5.39 | < 4.60 | Dose-dependent effect | – | 49.1% | 12.3 |
| Clc1ccc(/C=C/C2=Cc3cc(Cl)ccc3OC2)cc1 | 12.5 µM | 25 µM | 7.01 | 50 µM | Dose-dependent effect | 5.08 | Dose-dependent effect | 5.15 | < 4.90 | Dose-dependent effect | – | 46.6% | 6.04 |
| Clc1ccc2c(c1)C=C(/C=C/c1ccccc1)CO2 | 50 µM | 50 µM | 8.93 | 100 µM | Dose-dependent effect | 4.95 | Dose-dependent effect | 4.95 | < 4.30 | Dose-dependent effect | – | 30.8% | 8.95 |
| Clc1ccc(/C=C/C=C/C2=Cc3ccccc3OC2)cc1 | 3.12 µM | 3.12 µM | 2 | 6.25 µM | Dose-dependent effect | < 5.51 | Dose-dependent effect | 5.51 | < 5.51 | Dose-dependent effect | 30.4% | 32.9% | – |
| C1=C(/C=C/C=C/c2ccccc2)COc2ccccc21 | 50 µM | 50 µM | 3.24 | 100 µM | Dose-dependent effect | 4.30 | Dose-dependent effect | 4.51 | < 4.30 | Dose-dependent effect | – | 29.5% | 2 |
| O=c1c(/C=C/c2ccc(Cl)cc2)coc2ccccc12 | 25 µM | 25 µM | 11 | 50 µM | Dose-dependent effect | 5.26 | Dose-dependent effect | 5.34 | < 4.60 | Dose-dependent effect | – | 21.6% | 9.06 |
| O=c1c(/C=C/C=C/c2ccccc2)coc2ccccc12 | 25 µM | 25 µM | 9.49 | 50 µM | Dose-dependent effect | 4.82 | Dose-dependent effect | 5.28 | < 4.60 | Dose-dependent effect | – | 39.8% | 3.33 |
